# Compound activity from PubChem.
# A selection: hits, their analogues and other compounds. The true share with any hit is near 1.8%.
# UPR CHOP act – apoptotic UPR (CHOP) activation; AID 449763; activation, % at 10 µM; CHO-CHOP luciferase reporter, luminescence; percent of tunicamycin response over DMSO baseline; 0.34% of 330,000 active;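 active = at 10 µM dose, activation of 40% or more, normalized to positive control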;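 also: 100% = tunicamycin at 10 µg/mL and 0% = DMSO alone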
#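 measured by = luciferase luminescence | assay system = CHO-CHOP cells, stable luciferase reporter of PERK-eIF2a-CHOP signalling | amount = 500 reporter cells seeded per well | timing = 6 h compound exposure at 37 °C after overnight seeding | controls = positive tunicamycin 10 µg/mL, negative DMSO alone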
# XBP1 UPR activ – adaptive UPR (XBP1) activation | CHO-XBP1 luciferase reporter, IRE1-XBP1 UPR activation, luminescence; percent of tunicamycin response, DMSO as zero | activation, % at 20 µM | 0.33% of 330,000 active | AID 463104;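 active = versus positive control, 20 µM dose yields 30% or more activation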;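 also: 100% = tunicamycin at 10 µg/mL and 0% = DMSO only wells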
#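 Assay system: CHO-XBP1 luciferase reporter cells; Schedule: 6 h treatment, 37 °C; Detection: glow luminescence from Steady-Glo reagent; Benchmarks: high control tunicamycin 10 µg/mL final, low control DMSO vehicle only.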
# Jurkat NFkB inh – inhibitors of the PMA/ionomycin-induced NF-kB reporter in Jurkat cells | PMA/ionomycin-induced NF-kB luciferase reporter, luminescence | inhibition, % at 4 µM | 0.53% of 330,000 active | AID 435003; in the data active = inhibition above about 50%
# CRFBP-R2 block – antagonists of CRF-binding protein/CRF-R2 receptor complex | HEK293 CRF-R2/CRF-BP, CRF-induced calcium fluorescence | inhibition, % at 11.8 µM | 0.59% of 350,000 active | AID 588475;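 active = inhibition of the ligand-induced calcium signal above about 50% at the single tested concentration, limit read from the data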
# 697 NFkB inh – lowers PMA/ionomycin-induced NF-kB signal in 697 B cells. 697 B-cell NF-kB luciferase reporter, 16 h. 0.33% of 330,000 active. inhibition, % at 4 µM; in the data active = inhibition above about 35%
# Jurkat NFkB conf – lowers PMA/ionomycin-induced NF-kB signal in Jurkat cells. shares compounds with Jurkat NFkB inh. Jurkat NF-kB luciferase, 16 h. inhibition, % at 4 µM. 27% of 2,700 active;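 active = inhibition reaching about 45% at 4 µM in either replicate, limit read from the data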;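 also: plate controls were PMA/ionomycin stimulated DMSO wells for no effect and unstimulated DMSO wells for full effect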
# 697 NFkB conf – lowers PMA/ionomycin-induced NF-kB signal in 697 B cells. shares compounds with 697 NFkB inh. 697 B-cell NF-kB luciferase, 16 h. inhibition, % at 4 µM. 35% of 2,000 active. AID 449746; in the data active = inhibition mostly above about 28%, no sharp cut-off; inactive = mostly below about 22%
# Active calls of the source: *; i = inactive; . = not tested or not shown.
SMILES,UPR CHOP act,XBP1 UPR activ,Jurkat NFkB inh,CRFBP-R2 block,697 NFkB inh,Jurkat NFkB conf,697 NFkB conf
COc1cc(OC)cc(-c2nc3cc(C)ccc3o2)c1,4.3,4.3,-150.8,0.9,-174.5,-71.8,.
Cc1cc(=O)oc2cc(OCC(=O)N3CCN(c4ccccc4)CC3)c(Cl)cc12,-1.7,-3.9,2.0,-25.4,-2.0,.,.
CCc1ccc(NC(=O)c2cnn(-c3ccccc3)c2C)cc1,3.0,-0.5,-215.4,-0.2,-293.2,-144.7,-298.1
CC1CCN(c2nc3ccc(C(=O)O)cc3s2)CC1,-11.4,-15.9,82.6*,-6.8,51.5*,77.5*,42.1*
COc1ccc(-c2c(C)nc3c(-c4ccsc4)cnn3c2N)cc1,3.8,-4.5,-196.0,-3.2,-251.6,-75.9,-165.2
Oc1cccc(/C=C/c2ccc3cccc(O)c3n2)c1,1.0,6.6,-167.2,32.6,-360.4,-142.2,-77.1
CSc1ccc(C2=C/C(=C3/SC(=S)NC3=O)c3ccccc3O2)cc1,.,.,.,-5.6,.,.,.
N/C(=N\OC(=O)CCCc1ccccc1)c1ccccc1Cl,4.5,-4.3,-6.6,-3.5,-33.4,.,.
c1ccc(Cn2ncc3c(NCc4ccco4)ncnc32)cc1,-0.4,-2.5,-0.4,-18.1,17.2,.,.
CC(C)c1ccc(NC(=O)[C@H](Cc2c[nH]c3ccccc23)NC(=O)[C@@H]2Cc3ccccc3CN2)cc1,1.7,-2.6,-35.1,-2.7,i,.,-91.6
COC(=O)C=C1CCC2C3CC(F)C4(O)CC(=O)CCC4(C)C3C(=O)CC12C (centres undefined),.,.,.,-15.5,.,.,.
CC1(C)CC(N2CCCC2)=CC(=[N+]2CCCCCC2)C1,-0.9,2.0,57.0*,20.5,71.1*,63.2*,50.6*
CCOc1ccc(OCc2cccc(C(=O)N3CCCC3)c2)cc1,-4.2,-5.2,6.9,3.8,-66.8,.,.
COc1ccc(N2CC(C(=O)Nc3nnc(SCC(=O)N4CCOCC4)s3)CC2=O)cc1 (centres undefined),-0.7,-1.1,-16.9,5.7,22.1,.,.
O=C(CSc1ncnc2ccccc12)c1cccs1,-3.3,-3.4,-157.3,-1.4,-70.1,-62.2,.
Cc1ccc(NC(CC(=O)c2ccccc2)C(=O)O)cc1Cl (centres undefined),3.7,0.8,-203.8,21.0,-254.1,-14.7,-21.6
Clc1ccc(-c2cnn3c(-c4ccncc4)ccnc23)cc1,-2.6,1.0,-159.1,-4.5,-376.2,-88.8,-299.8
Cc1ccc2c(c1)sc1nc(=O)n(-c3ccccc3)c(=O)n12,3.1,6.6,-183.4,6.2,-169.0,-114.3,.
Oc1ccccc1-c1cc(-c2ccc3c(c2)OCCO3)n[nH]1,-0.7,-3.9,-138.0,-62.3,-432.9,.,-453.2
O=C(O)c1cccc(COc2ccc3c(c2)CCC3)c1,-11.1,-8.2,70.0*,13.0,61.5*,63.9*,45.1*
CCn1cc(C(=O)NCCCOC(C)C)c(=O)c2cc(S(=O)(=O)N3CCC(C)CC3)ccc21,-0.9,-2.5,18.0,-6.2,-0.4,.,.
CCOc1ccc(OCc2cccc(C(=O)N3CCCCCC3)c2)cc1,-9.2,-6.2,26.1,-14.2,-26.7,.,.
O=C(N/C(=C/c1cccc([N+](=O)[O-])c1)C(=O)N1CCOCC1)c1ccccc1Br,0.1,-5.4,8.7,-3.5,15.3,.,.
CCN(Cc1ccccc1)S(=O)(=O)c1cn(C)cn1,1.1,-2.2,-23.5,-9.7,-53.4,.,.
CCOc1ccc(-c2nnc(-c3cccs3)o2)cc1,-3.0,-2.8,-93.3,-18.5,-251.2,.,-212.4
SMILES,UPR CHOP act,XBP1 UPR activ,Jurkat NFkB inh,CRFBP-R2 block,697 NFkB inh,Jurkat NFkB conf,697 NFkB conf
COc1ccc(-n2ncc3c(NCC(C)C)ncnc32)cc1,3.0,-3.2,-185.4,-4.3,-326.9,-136.0,-300.2
CCCCCCCCCCCCCCCC[n+]1cccc2ccccc21,35.7,22.6,87.5*,-102.2,62.3*,87.8*,23.1*
CCOc1ccc(OCc2cccc(C(=O)O)c2)cc1,-9.5,-6.1,88.0*,7.4,92.1*,90.2*,76.6*
O=C(O)c1cccc(COc2ccc(CO)cc2Cl)c1,-10.6,-10.4,94.3*,-3.5,75.4*,88.8*,59.4*
O=C(/C=C/Nc1ccc(F)cc1F)c1cccs1,-5.0,-9.1,-168.2,-10.1,-364.2,-37.4,-196.8
CN(C)c1ccc(-c2nnc(-c3ccccc3F)o2)cc1,-0.6,-2.8,-173.6,4.0,-207.9,-106.8,.
CN(C(=O)c1cc(-c2ccccc2)on1)C1CCCCC1,5.4,-4.5,-133.7,-7.8,-184.0,.,.
O=C(NC(=S)Nc1ccc(Cl)cn1)c1cccs1,1.9,-4.8,-163.8,0.0,-323.9,-100.5,-166.8
CN(C)C/C=C/C(O)(c1ccccc1)c1ccccc1,-1.3,1.6,0.1,-13.5,7.2,.,.
CC1=CC(C)(C)Nc2ccc(C)cc21,-2.2,-1.8,-11.9,-3.3,-28.1,.,.
COc1cc2c(c(OC)c1OC)-c1ccc(OC)c(=O)cc1[C@@H](NC(C)=O)CC2,-1.5,8.9,71.0*,-4.1,-252.6,68.9*,-172.2
COc1cc(OC)cc(C(=O)Nc2cccc3cccnc23)c1,0.3,-1.6,-1.7,-14.0,-10.2,.,.
Cc1nn(-c2ccccc2)c(C)c1/C=N/NC(=O)c1cc(-c2cccs2)[nH]n1,4.4,11.0,53.3*,-73.5,45.2*,56.8*,51.0*
COCCn1c(C)cc(C2=NNC(=NC3CC3)SC2)c1C,-10.4,-6.9,75.4*,-1.3,68.4*,93.7*,65.2*
N#Cc1nc(Nc2cccc(Cl)c2)c2ncn(C3CCCC3)c2n1,10.3,5.8,-256.6,96.6*,-259.5,-58.8,-358.2
Cc1cc(CSc2ccccc2)ccc1NC(=O)c1ccc(CN2CCOCC2)cc1,-0.9,-2.6,70.0*,-20.1,48.9*,72.5*,46.7*
O=C(c1ccccc1)n1c(=S)nc2ccccn21,-8.1,-9.0,-157.1,0.8,-318.5,-60.7,-274.5
CCOC(=O)/C(C#N)=C/c1cc2ccccc2nc1Cl,-0.7,-1.6,-1.3,-18.1,14.4,.,.
Clc1ccc(Cn2ncc3c(N4CCCCC4)ncnc32)cc1,0.4,3.3,-4.9,26.5,18.1,.,.
Cc1nn(C(C)(C)C)c(C)c1/C=N/OC(=O)Nc1ccc(Cl)cc1,-10.2,-11.4,74.9*,-6.8,52.1*,95.1*,62.9*
Cc1ccc(C)c(OCC(=O)N(Cc2ccccc2)c2c(N)n(Cc3ccccc3)c(=O)[nH]c2=O)c1,.,.,.,-21.6,.,.,.
O=C(OCC(F)(F)F)c1cccc(COc2ccc3ccccc3c2)c1,-10.1,-12.0,76.9*,2.4,57.8*,42.1,33.4*
